Assay results reported in ChEMBL document CHEMBL5120943, “Discovery of Novel Pyrazolopyrimidines as Potent, Selective, and Orally Bioavailable Inhibitors of ALK2” (ACS Med Chem Lett, 2022).

How the values were obtained:
Activin receptor type-1 [1] = target: T1, Activin receptor type-1 (Homo sapiens, UniProt Q04771); assay: Inhibition of human recombinant N-terminal GST tagged ALK2 (147 to end residues) expressed in baculovirus infected in Sf9 cells assessed as loss of peptide phosphorylation activity using peptide substrate in presence of ATP and measured after 3 hrs by HTRF assay
T1 sequence (Q04771 whole entry): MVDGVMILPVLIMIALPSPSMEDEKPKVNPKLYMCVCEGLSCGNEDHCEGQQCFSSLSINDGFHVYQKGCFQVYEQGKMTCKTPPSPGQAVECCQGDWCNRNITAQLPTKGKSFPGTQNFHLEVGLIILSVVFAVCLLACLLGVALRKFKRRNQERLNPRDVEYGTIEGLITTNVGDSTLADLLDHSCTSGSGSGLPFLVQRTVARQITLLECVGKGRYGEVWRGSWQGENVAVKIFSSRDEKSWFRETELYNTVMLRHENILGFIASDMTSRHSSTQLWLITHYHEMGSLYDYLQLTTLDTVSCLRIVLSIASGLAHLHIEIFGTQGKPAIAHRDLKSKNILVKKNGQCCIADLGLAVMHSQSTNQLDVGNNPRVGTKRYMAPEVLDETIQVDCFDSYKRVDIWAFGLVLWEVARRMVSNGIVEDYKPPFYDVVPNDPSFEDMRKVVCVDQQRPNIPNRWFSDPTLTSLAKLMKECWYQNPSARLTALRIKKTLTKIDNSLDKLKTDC
How it was run: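 HTRF activity assay measuring loss of ALK2 phosphorylation of a peptide substrate. IC50 values were determined.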

Activin receptor type-1 [2] = target: T1, Activin receptor type-1; assay: Inhibition of ALK2 in human HeLa cells assessed as reduction in BMP-7 induced SMAD1 phosphorylation incubated for 1 hr followed BMP-7 stimulation for 30 mins by HTRF assay; assay type: cell-based
How it was run: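 HeLa cells were stimulated with BMP7. Inhibition of BMP7-induced SMAD1 phosphorylation was read by HTRF and an IC50 was derived.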

[3] = Half life in Sprague-Dawley rat at 3 mg/kg, po or 1 mg/kg, iv measured upto 24 hrs post dose by LC/MS/MS analysis; assay type: ADME, organism-based; conditions: in vivo
[4] = Cmax in Sprague-Dawley rat at 3 mg/kg, po measured upto 24 hrs post dose by LC/MS/MS analysis; assay type: ADME, organism-based; design: dose 3 mg/kg, time < 24 hrs, route po; conditions: in vivo
[5] = Protein binding in human plasma assessed as free fraction measured after 2 hrs by LC-MS/MS analysis; assay type: ADME, cell-free
[6] = AUC infinity in Sprague-Dawley rat at 3 mg/kg, po measured upto 24 hrs post dose by LC/MS/MS analysis; assay type: ADME, organism-based; design: time < 24 hrs, dose 3 mg/kg, route po; conditions: in vivo
[7] = Metabolic stability in human liver microsomes assessed as intrinsic clearance at 1uM and measured upto 30 mins in presence of NADPH by LC/MS analysis; assay type: ADME, Microsome; conditions: read-out: CLH (converted)
[8] = Oral bioavailability in Sprague-Dawley rat at 3 mg/kg measured upto 24 hrs post dose by LC/MS/MS analysis; assay type: ADME, organism-based; conditions: in vivo
[9] = Volume of distribution at steady state in Sprague-Dawley rat at 3 mg/kg, po or 1 mg/kg, iv measured upto 24 hrs post dose by LC/MS/MS analysis; assay type: ADME, organism-based; conditions: in vivo
Hepcidin = target: T2, Hepcidin (Homo sapiens, UniProt P81172); assay: Inhibition of Hepcidin in human Huh-7 cells assessed as inhibition of BMP-7 induced hepcidin production incubated for 16 to 24 hrs by ELISA method; assay type: cell-based
T2 sequence (P81172 whole entry): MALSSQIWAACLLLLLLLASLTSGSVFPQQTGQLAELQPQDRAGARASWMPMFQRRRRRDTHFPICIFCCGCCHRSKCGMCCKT
How it was run: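 Huh7 liver cells were stimulated with BMP7. Inhibition of secreted hepcidin was measured and an IC50 was derived.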

## C[C@@H]1CN(c2ccc(-c3n[nH]c4cnc(N5[C@H](C)COC[C@@H]5C)nc34)cn2)CCN1
Activin receptor type-1 [1]
  IC50: 23 nM
Activin receptor type-1 [2]
  IC50: 245 nM

## C[C@@H]1CN(c2ccc(-c3n[nH]c4cnc(N5CCCCC5)cc34)cn2)CCN1
Activin receptor type-1 [1]
  IC50: 77 nM

## C[C@@H]1CN(c2ccc(-c3n[nH]c4cnc(N5CCCCC5)nc34)cn2)CCN1
Activin receptor type-1 [1]
  IC50: 8.1 nM

## C[C@@H]1CN(c2ccc(-c3n[nH]c4cnc(N5[C@H](C)CN(C(=O)N6CCCC6)C[C@@H]5C)nc34)cn2)CCN1
[3]
  half-life: 3.8 h
[4]
  Cmax: 151 nM
[5]
  fraction unbound at 2 h: 0.043
[6]
  AUC(0-inf): 0.669 µM·h
[7]
  CLint scaled at 1 µM: 18.3 mL/min/kg
[8]
  bioavailability: 46%
[9]
  Vdss: 9.2 L/kg
Hepcidin
  IC50: 28 nM

## C[C@@H]1CN(c2ccc(-c3n[nH]c4cnc(N5[C@H](C)CCC[C@@H]5C)nc34)cn2)CCN1
Activin receptor type-1 [1]
  IC50: 2.5 nM
Activin receptor type-1 [2]
  IC50: 384 nM

## C[C@@H]1CN(c2ccc(-c3n[nH]c4ccc(N5CCCCC5)nc34)cn2)CCN1
Activin receptor type-1 [1]
  IC50: 95 nM
Activin receptor type-1 [2]
  IC50: > 3000 nM

## C[C@@H]1CN(c2ccc(-c3n[nH]c4cnc(N5[C@H](C)CN(C(=O)N(C)C)C[C@@H]5C)nc34)cn2)CCN1
Activin receptor type-1 [1]
  IC50: 6.4 nM
Activin receptor type-1 [2]
  IC50: 350 nM

## COC(=O)N1C[C@@H](C)N(c2ncc3[nH]nc(-c4ccc(N5CCN(C)CC5)c(F)c4)c3n2)[C@@H](C)C1
Activin receptor type-1 [1]
  IC50: 1.3 nM
Activin receptor type-1 [2]
  IC50: 119 nM
